Screening results deposited in PubChem BioAssay by Sanford-Burnham Center for Chemical Genomics.
Diaphorase act: activates diaphorase or chemically reduces, flagging diaphorase assay artifacts | Diaphorase/resazurin coupled assay, resorufin fluorescence, 16 min; stronger effect = higher value; 1 = vehicle wells, 0 = NADH-free wells | activation factor at 20 µM | 0.005% of 190,000 active | AID 1229;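 active = diaphorase activity raised at least twofold by the compound at 20 µM; inactive = activation factor below 2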
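Material: bacterial diaphorase enzyme (C. kluyveri); amount: enzyme 0.07 U/mL final; reagent: NADH substrate 0.114 mM plus resazurin dye 0.1 mM, final; doses: single compound dose of 20 µM, 1% DMSO final; timing: 16 min enzyme reaction, ambient temperature; measured by: fluorescence of resorufin, 544 nm excitation, 590 nm emission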
FLuc stim CS: affects firefly luciferase, flagging false hits in luciferase stimulation screens | P08659 | ATPlite luciferase biochemical, luminescence, 10 min; 0 = ATP-free wells, 1 = DMSO control | activation factor at 10 µM | 200,000 tested, under 10 active;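 active = luciferase activation factor, scaled between plate controls, of at least 2 with compound at 10 µM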
Target sequence (P08659 whole entry, looked up): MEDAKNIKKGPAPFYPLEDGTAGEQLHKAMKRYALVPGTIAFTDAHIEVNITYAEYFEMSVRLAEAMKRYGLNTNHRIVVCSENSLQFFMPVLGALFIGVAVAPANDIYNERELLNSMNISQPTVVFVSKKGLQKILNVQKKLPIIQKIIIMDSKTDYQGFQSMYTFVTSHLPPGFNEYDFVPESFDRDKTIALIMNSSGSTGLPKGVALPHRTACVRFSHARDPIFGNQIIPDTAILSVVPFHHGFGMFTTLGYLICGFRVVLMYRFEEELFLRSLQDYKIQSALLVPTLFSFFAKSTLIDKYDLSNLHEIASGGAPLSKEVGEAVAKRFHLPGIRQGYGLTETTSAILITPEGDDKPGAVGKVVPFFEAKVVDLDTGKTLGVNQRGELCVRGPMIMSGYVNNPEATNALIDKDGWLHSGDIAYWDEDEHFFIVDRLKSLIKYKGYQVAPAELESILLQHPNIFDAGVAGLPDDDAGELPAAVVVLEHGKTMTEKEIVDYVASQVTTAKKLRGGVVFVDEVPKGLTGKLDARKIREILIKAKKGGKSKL
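Assay system: Luciferase/luciferin detection reagent, cell-free biochemical luciferase assay / Read-out: luciferase activation / Benchmarks: No-ATP low control, compound-free enzyme-plus-ATP high control / Medium: PBS buffer for ATP / Detection: luminescence measurement of luciferase light output / Schedule: 10 min at ambient temperature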
FLuc inhib CS: Photinus pyralis luciferase inhibition counter-screen. inhibition, % at 10 µM. ATPLite firefly luciferase biochemical luminescence, 10 min. AID 1006. 1.5% of 200,000 active. P08659;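 active = inhibition above about 50% when tested at 10 µM, limit read from the data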
Diaphorase inh: counter-screen for diaphorase-based assays: diaphorase inhibitors and chemical oxidizers | diaphorase resazurin-to-resorufin fluorescence, NADH, 16 min; bacterial (C. kluyveri) enzyme, not human | 0.69% of 190,000 active | inhibition, % at 20 µM;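 active = primary screen inhibition at 20 µM above a set limit, cut at about 50% in these data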;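 also: plate controls were DMSO with full reaction for no effect and wells lacking NADH for full effect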
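Detection: fluorescence of resorufin formed from resazurin, Ex 544/Em 590 nm; test system: Clostridium kluyveri diaphorase enzyme; amount: 0.14 U/mL diaphorase, enzyme working solution; times: 16-min room-temperature incubation before reading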
G6PDH counter: counter-screen for G6PDH assay hits: L. mesenteroides G6PDH inhibition. Purified L. mesenteroides G6PDH, diaphorase/resazurin coupled fluorescence, 45 min. inhibition, % at 5 µM. 0.12% of 200,000 active. AID 1020; in the data active = inhibition above about 50%
The depositor's hits bear a star. Rows were chosen to be rich in hits. Some 2.3% of all compounds tested hit in one or more screens of this group.

For CCOC(=O)c1nc(Nc2ccc(N3CCC(C)CC3)cc2)c2ccccc2n1 the results were Diaphorase act 0.7, FLuc stim CS 1, FLuc inhib CS -1, Diaphorase inh 30 and G6PDH counter -3.
`Cc1cc(C)c(NC(=O)COC(=O)c2cccc3c2C(=O)c2ccccc2C3=O)c(C)c1` gave Diaphorase act 0.8, FLuc stim CS 1.1, FLuc inhib CS -7, Diaphorase inh 22 and G6PDH counter 10.
S=c1[nH]nc(-c2cccnc2)n1/N=C/C=C/c1ccccc1 was read as Diaphorase act 0.5, FLuc stim CS 1, FLuc inhib CS 4, Diaphorase inh 52* and G6PDH counter 5.
For C=CCc1c(C)[nH]c2c(OC)cccc2c1=S the results were Diaphorase act 0.8, FLuc stim CS 1, FLuc inhib CS 0, Diaphorase inh 21 and G6PDH counter 0.
CC(C)(C)OC(=O)N/N=C/c1cccc([N+](=O)[O-])c1 was read as Diaphorase act 1.1, FLuc stim CS 0.2, FLuc inhib CS 79*, Diaphorase inh -5 and G6PDH counter 2.
CC1(C)Cc2c(sc(NC(=O)c3ccc(Br)o3)c2C#N)CO1 was read as Diaphorase act 0.9, FLuc stim CS 0.4, FLuc inhib CS 64*, Diaphorase inh 6 and G6PDH counter 8.
`Cc1ccc2c(c1)-c1nc3ccccc3cc1C2=NC1CCCCC1` gave Diaphorase act 0.8, FLuc stim CS 0.9, FLuc inhib CS 5, Diaphorase inh 23 and G6PDH counter 14.
Screening CN=C1C([N+](=O)[O-])=CC=C2C1=NC1(CCCCC1)N2O returned Diaphorase act 0.3, FLuc stim CS 0.9, FLuc inhib CS 10, Diaphorase inh 72* and G6PDH counter 40.
C=C(C)C1CC=C(C)/C(=N/NC(=O)COc2ccc(C)cc2)C1 (configuration not stated) was read as Diaphorase act 1, FLuc stim CS 1, FLuc inhib CS -4, Diaphorase inh 1 and G6PDH counter 0.
`CCn1c2ccccc2c(=O)c2ccccc21` gave Diaphorase act 0.9, FLuc stim CS 1, FLuc inhib CS -3, Diaphorase inh 9 and G6PDH counter 4.
For Cc1ccc(C)c(-c2nc3ccc(N)cc3[nH]2)c1 the results were Diaphorase act 0.9, FLuc stim CS 1, FLuc inhib CS 1, Diaphorase inh 9 and G6PDH counter -19.
For CCCCOc1ccc(/C(N)=N/O)cc1 the results were Diaphorase act 0.9, FLuc stim CS 0.8, FLuc inhib CS 15, Diaphorase inh 13 and G6PDH counter 9.
COc1cc(CN2CCN(Cc3ccc(SC)cc3)CC2)cc(OC)c1O was read as Diaphorase act 0.6, FLuc stim CS 1, FLuc inhib CS 0, Diaphorase inh 40 and G6PDH counter 58*.
`CCCC(=O)c1c[nH]c(C(=O)NCCCN2CCOCC2)c1` gave Diaphorase act 0.9, FLuc stim CS 1, FLuc inhib CS -2, Diaphorase inh 5 and G6PDH counter 2.
Screening CCOC(=O)c1cc2c(=O)n3cccc(C)c3nc2n(Cc2ccco2)c1=NC(=O)c1cccnc1 returned Diaphorase act 0.7, FLuc stim CS 1, FLuc inhib CS 2, Diaphorase inh 31 and G6PDH counter -30.
For O=C(CCc1nnc(CCCc2ccccc2)o1)NCC(F)(F)F the results were Diaphorase act 0.5, FLuc stim CS 1, FLuc inhib CS -4, Diaphorase inh 50* and G6PDH counter 10.
For CCc1ccc(Nc2nnc(SCC(=O)Nc3cccc(S(=O)(=O)NC4=NCCCCC4)c3)s2)cc1 the results were Diaphorase act 0.8, FLuc stim CS 0.2, FLuc inhib CS 82*, Diaphorase inh 24 and G6PDH counter 11.
CCC(=O)Nc1cc2nn(-c3ccc(OC)cc3)nc2cc1C was read as Diaphorase act 1.1, FLuc stim CS 0.3, FLuc inhib CS 69*, Diaphorase inh -8 and G6PDH counter 4.
Screening Cc1cc([N+](=O)[O-])nn1CC(=O)NNC(=S)Nc1ccc([N+](=O)[O-])cc1 returned Diaphorase act 0.4, FLuc stim CS 1, FLuc inhib CS -5, Diaphorase inh 62* and G6PDH counter 10.
For COc1ccc(C2=NOC(C(=O)N(C)Cc3ccccc3)C2)cc1 (configuration not stated) the results were Diaphorase act 0.8, FLuc stim CS 1, FLuc inhib CS -5, Diaphorase inh 15 and G6PDH counter -3.
For O=C(CSc1nnc(-c2ccco2)o1)c1ccc[nH]1 the results were Diaphorase act 1.1, FLuc stim CS 0.9, FLuc inhib CS 8, Diaphorase inh -5 and G6PDH counter 4.
Screening O=C(NCC1CCCO1)c1cc(-c2ccccc2)on1 (configuration not stated) returned Diaphorase act 0.9, FLuc stim CS 1, FLuc inhib CS 4, Diaphorase inh 9 and G6PDH counter -2.
`C/C(=N\NC(=O)c1ccncc1)c1cccs1` gave Diaphorase act 1, FLuc stim CS 0.9, FLuc inhib CS 6, Diaphorase inh 5 and G6PDH counter 10.
COc1ccccc1N1CCN(C(c2cccs2)c2nnnn2C2CCCC2)CC1 (configuration not stated) was read as Diaphorase act 0.8, FLuc stim CS 1.1, FLuc inhib CS -10, Diaphorase inh 20 and G6PDH counter -3.
Screening CCC(C)c1ccc(NC(=O)c2cccs2)cc1 (configuration not stated) returned Diaphorase act 0.9, FLuc stim CS 0.3, FLuc inhib CS 75*, Diaphorase inh 11 and G6PDH counter 3.
For CN(C)c1cc(N/N=C\c2ccccc2)nc(N(C)C)n1 the results were Diaphorase act 0.5, FLuc stim CS 1, FLuc inhib CS -4, Diaphorase inh 52* and G6PDH counter 54*.
For CC(C)(C)C(=O)N1CCc2cc(-c3csc(N)n3)ccc21 the results were Diaphorase act 0.9, FLuc stim CS 0, FLuc inhib CS 96*, Diaphorase inh 7 and G6PDH counter -7.
Screening CN(C)c1ccc(/C=N/N=C2/NC(=O)/C(=C/c3ccc([N+](=O)[O-])cc3)S2)cc1 returned Diaphorase act 1.1, FLuc stim CS 0.1, FLuc inhib CS 89*, Diaphorase inh -10 and G6PDH counter 2.
`CCCc1ccc(-c2cc(C(=O)NN3CCOCC3)c3ccccc3n2)cc1` gave Diaphorase act 0.8, FLuc stim CS 0.4, FLuc inhib CS 59*, Diaphorase inh 19 and G6PDH counter 6.
CC(=O)OCCCNc1cc(SCc2ccco2)c2nonc2c1[N+](=O)[O-] was read as Diaphorase act 0.1, FLuc stim CS 1, FLuc inhib CS -2, Diaphorase inh 87* and G6PDH counter -13.
Screening CCOC(=O)c1nn(-c2ccc(C)cc2)c(=O)c2c(N)scc12 returned Diaphorase act 0.7, FLuc stim CS 1.1, FLuc inhib CS -7, Diaphorase inh 28 and G6PDH counter 34.
